Results: ChEMBL document CHEMBL4257581, “Discovery of Small Molecule Splicing Modulators of Survival Motor Neuron-2 (SMN2) for the Treatment of Spinal Muscular Atrophy (SMA)” (J Med Chem, 2018)

Experiments:
[1] = Lipophilicity, log D of the compound at pH 7.4; assay type: physicochemical; details: buffer
Mus musculus = species: Mus musculus; experiment: Stabilization of SMN2 mRNA in mouse myoblasts assessed as increase in SMN protein level by ELISA relative to DMSO control
[2] = Clearance in Sprague-Dawley rat at 1 mg/kg, iv or 10 mg/kg, po; assay type: ADME, organism-based; details: in vivo
[3] = Permeability of the compound at 5 uM after 4 hrs by PAMPA; assay type: ADME
[4] = Oral bioavailability in Sprague-Dawley rat at 10 mg/kg; assay type: ADME, organism-based; details: in vivo
[5] = Drug level in Sprague-Dawley rat brain at 1 mg/kg, iv or 10 mg/kg, po after 7 hrs; assay type: ADME, organism-based; details: read-out: Drug uptake
[6] = AUC in Sprague-Dawley rat at 1 mg/kg, iv or 10 mg/kg, po; assay type: ADME, organism-based; details: in vivo
[7] = Oral bioavailability in mouse at 10 mg/kg; assay type: ADME, organism-based; details: in vivo
How it was run: (§1)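 Mouse PK: oral arm dosed at 10 mg/kg p.o. alongside a 1 mg/kg i.v. arm. Plasma and brain AUC were taken from the oral arm.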

[8] = AUC in mouse plasma at 10 mg/kg, po; assay type: ADME, organism-based; how it was run: as §1
[9] = Clearance in mouse at 1 mg/kg, iv or 10 mg/kg, po; assay type: ADME, organism-based; details: in vivo
How it was run: (§2)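 Mouse PK with dosing at 1 mg/kg i.v. and 10 mg/kg p.o.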

[10] = Intrinsic clearance in rat liver microsomes at 1 uM up to 30 mins in presence of NADPH by LC-MS/MS analysis; assay type: ADME, microsome; details: read-out: CLH
[11] = Half life in mouse at 1 mg/kg, iv or 10 mg/kg, po; assay type: ADME, organism-based; details: in vivo; how it was run: as §2
[12] = Drug level in mouse brain at 10 mg/kg, po after 7 hrs; assay type: ADME, organism-based; details: read-out: Drug uptake
How it was run: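 Mouse PK at 10 mg/kg p.o. Brain concentration was measured at a single time point, 7 h after the oral dose.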

[13] = AUC in mouse brain at 10 mg/kg, po; assay type: ADME, organism-based; how it was run: as §1
[14] = Dissociation constant, pKa of the compound; assay type: physicochemical
Homo sapiens = species: Homo sapiens; experiment: Stabilization of SMN2 mRNA in human spinal muscular atrophy patient derived fibroblasts by ELISA
[15] = Oral bioavailability in C57BL/6 mouse at 5 mg/kg; assay type: ADME, organism-based; details: in vivo
How it was run: (§3)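 Mice received single doses of 1 mg/kg i.v. or 5 mg/kg p.o. (n = 2). The vehicle was 10% 0.1 N HCl, 10% PG, 25 (20%) Solutol and 100 mM pH 5 citrate buffer. Plasma was sampled for PK parameters.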

[16] = AUC (0 to 7 hrs) in C57BL/6 mouse plasma at 1 mg/kg, iv or 5 mg/kg, po; assay type: ADME, organism-based; how it was run: as §3
[17] = Plasma clearance in C57BL/6 mouse at 1 mg/kg, iv or 5 mg/kg, po; assay type: ADME, organism-based; how it was run: as §3
[18] = Drug level in brain in C57BL/6 mouse brain at 1 mg/kg, iv or 5 mg/kg, po; assay type: ADME, organism-based; details: in vivo, read-out: Drug uptake
[19] = Solubility of the compound at pH 6.8; assay type: physicochemical; details: buffer
[20] = Intrinsic clearance in mouse liver microsomes at 1 uM up to 30 mins in presence of NADPH by LC-MS/MS analysis; assay type: ADME, microsome; details: read-out: CLH

With `CC1(C)CC(Oc2ccc(-c3ccc(-n4cccn4)cc3O)nn2)CC(C)(C)N1CC(F)(F)F` the logD [1] was 4.65 and the fold change (FC) (Mus musculus) was 1.1.

With `CN(c1ccc(-c2cc3cnccc3cc2O)nn1)C1CC(C)(C)NC(C)(C)C1` the clearance [2] was 57 mL/min/kg, the “log(permeability)” value [3] was -4.3 and the bioavailability [4] was 100%. The logD [1] was 3.07, the fold change (FC) (Mus musculus) was 2.6 and the concentration at 7 h [5] was 630 nM. For the same molecule, the AUC [6] was 1.35 µM·h.

In the case of `CN(c1ccc(-c2ccc(C#N)cc2O)nn1)C1CC(C)(C)NC(C)(C)C1`, the bioavailability [7] is reported as 37%, the AUC [8] is reported as 5.2 µM·h and the clearance [9] is reported as 23 mL/min/kg. The microsomal CLint at 1 µM [10] was 7 µL/min/mg, the half-life [11] was 4.5 h and the logD [1] was 3.2. For the same molecule, the fold change (FC) (Mus musculus) was 3.1 and the concentration at 7 h [12] was 2000 nM.

For `CN(c1ccc(-c2cc3cccnc3cc2O)nn1)C1CC(C)(C)NC(C)(C)C1`, the clearance [2] was 35 mL/min/kg, the “log(permeability)” value [3] was -4.5 and the bioavailability [4] was 46%. It also gave a logD [1] of 3.23, a fold change (FC) (Mus musculus) of 2.9 and a concentration at 7 h [5] of 68 nM. It also gave an AUC [6] of 1.17 µM·h.

`CN(c1ccc(-c2cc3ccccc3cc2O)nn1)C1CC(C)(C)NC(C)(C)C1` gave a bioavailability [7] of 100%, an AUC [8] of 16.9 µM·h and an AUC [13] of 36.7 µM·h. The clearance [9] was 56 mL/min/kg, the microsomal CLint at 1 µM [10] was 17 µL/min/mg and the half-life [11] was 3.7 h. The logD [1] was 4 and the fold change (FC) (Mus musculus) was 2.4 to 2.5.

`COc1cc(C#N)ccc1-c1ccc(N(C)C2CC(C)(C)NC(C)(C)C2)nn1` gave a fold change (FC) (Mus musculus) of 2.3.

With `CN(c1ccc(-c2ccc(-c3cn[nH]c3)cc2O)nn1)C1CC(C)(C)NC(C)(C)C1` the clearance [2] was 22 mL/min/kg, the “log(permeability)” value [3] was -5.4 and the bioavailability [4] was 53%. For the same molecule, the logD [1] was 2.92, the fold change (FC) (Mus musculus) was 3.1 and the concentration at 7 h [5] was 58 nM. For the same molecule, the AUC [6] was 2.3 µM·h.

For `CC1(C)CC(Cc2ccc(-c3ccc(-c4cn[nH]c4)cc3O)nn2)CC(C)(C)N1`, the “log(permeability)” value [3] was -5.3 and the logD [1] was 2.89.

`Oc1cc(-n2cccn2)ccc1-c1ccc(OC2CCNCC2)nn1` showed a logD [1] of 0.69.

For `Oc1cc(-n2cccn2)ccc1-c1ccc(OC2CCNCC2(F)F)nn1` (stereo not drawn), the pKa [14] was 5.89, the logD [1] was 2.59 and the fold change (FC) (Mus musculus) was 1.2.

With `Oc1cc(-c2cn[nH]c2)ccc1-c1ccc(N2C[C@H]3CNC[C@H]3C2)nn1` the logD [1] was 0.58.

For `Oc1cc(-c2cn[nH]c2)ccc1-c1ccc(N2CCC3(CCCNC3)C2)nn1` (stereo not drawn), the logD [1] was 1.2.

In the case of `CN(c1ccc(-c2ccc(-n3cc(CO)cn3)cc2O)nn1)C1CC(C)(C)NC(C)(C)C1`, the “log(permeability)” value [3] is reported as -5.5 and the logD [1] is reported as 2.16.

With `CC1(C)CC(Oc2ccc(-c3ccc(-c4cn[nH]c4)cc3O)nn2)CC(C)(C)N1` [BRANAPLAM] the clearance [2] was 25 mL/min/kg, the “log(permeability)” value [3] was -4.9 and the bioavailability [4] was 63%. For the same molecule, the logD [1] was 2.51, the concentration at 7 h [5] was 914 nM and the AUC [6] was 3.03 µM·h.

In the case of `CN(c1ccc(-c2ccc(-n3ccc(N)n3)cc2O)nn1)C1CC(C)(C)NC(C)(C)C1`, the clearance [2] is reported as 16 mL/min/kg, the “log(permeability)” value [3] is reported as -5.2 and the bioavailability [4] is reported as 4%. The logD [1] was 2.52, the fold change (FC) (Mus musculus) was 2.8 and the concentration at 7 h [5] was less than 2.4 nM. For the same molecule, the AUC [6] was 0.092 µM·h.

Work on `CC1(C)CC(Nc2ccc(-c3cccc4ccccc34)nn2)CC(C)(C)N1` yielded a fold change (FC) (Mus musculus) of 1.

With `CC1(C)CC(Nc2ccc(-c3cc4ccccc4s3)nn2)CC(C)(C)N1` the pKa [14] was 10, the fold change (FC) (Homo sapiens) was 1.5 and the microsomal CLint at 1 µM [10] was 22.6 µL/min/mg. The bioavailability [15] was 18%, the AUC(0-t) [16] was 0.4 µM·h and the clearance [17] was 113 mL/min/kg. The logD [1] was 2.67, the concentration [18] was less than 2.7 nM and the fold change (FC) (Mus musculus) was 2.5. It also gave a solubility [19] greater than 1000 µM and a microsomal CLint at 1 µM [20] of 23.5 µL/min/mg.

For `CN(c1ccc(-c2cc3ccccc3s2)nn1)C1CC(C)(C)NC(C)(C)C1`, the bioavailability [7] was 100%, the AUC [8] was 4.9 µM·h and the AUC [13] was 17.4 µM·h. For the same molecule, the clearance [9] was 100 mL/min/kg, the microsomal CLint at 1 µM [10] was 40 µL/min/mg and the half-life [11] was 3.2 h. The logD [1] was 3.4.

For `CC1(C)CC(Nc2ccc(-c3ccc4ccccc4c3)nn2)CC(C)(C)N1`, the fold change (FC) (Mus musculus) was 2.3.

With `CC1(C)CC(Oc2ccc(-c3ccc(-n4cccn4)cc3O)nn2)CC(C)(C)N1` the pKa [14] was 10.1 and the logD [1] was 2.79.

`CN(c1ccc(-c2ccc(-n3cccn3)cc2O)nn1)C1CC(C)(C)NC(C)(C)C1` showed a pKa [14] of 10.3, a logD [1] of 3.11 and a fold change (FC) (Mus musculus) of 3.1.
